The whole screen tested about 2,100 compounds, of which about 10 (0.5%) were called active.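 The calls were made as follows: active = mean triplicate inhibition above the solvent-only control wells' mean plus 3 SD (cut at about 12% in these data); inactive = the rest.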 A selection follows.
What follows are molecules tested against Disintegrin and metalloproteinase domain-containing protein 17 (Homo sapiens) (UniProt P78536) (assay: ADAM17 inhibitors, counter-screen for ADAM10 exosite inhibitor project, biochemical, QFRET, high throughput (AID 743214;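 also: 0% = DMSO wells and 100% = marimastat wells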)). Settings: ADAM17 QFRET peptide cleavage, EDANS fluorescence; at 6.95 µM; active compounds read high.
Method in brief: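 Assay system – ADAM17 protease with quenched-FRET EDANS/DABCYL peptide substrate · Amount – ADAM17 2X stock, 20 nM · Schedule – 30 min compound–enzyme preincubation, then 3 h reaction, both 25 °C · Measured by – EDANS fluorescence 359/460 nm · Read-out – percent inhibition of ADAM17 cleavage · Replicates – each compound tested in triplicate wells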

Chain of Disintegrin and metalloproteinase domain-containing protein 17 (Homo sapiens) (P78536 215-824 limits assumed): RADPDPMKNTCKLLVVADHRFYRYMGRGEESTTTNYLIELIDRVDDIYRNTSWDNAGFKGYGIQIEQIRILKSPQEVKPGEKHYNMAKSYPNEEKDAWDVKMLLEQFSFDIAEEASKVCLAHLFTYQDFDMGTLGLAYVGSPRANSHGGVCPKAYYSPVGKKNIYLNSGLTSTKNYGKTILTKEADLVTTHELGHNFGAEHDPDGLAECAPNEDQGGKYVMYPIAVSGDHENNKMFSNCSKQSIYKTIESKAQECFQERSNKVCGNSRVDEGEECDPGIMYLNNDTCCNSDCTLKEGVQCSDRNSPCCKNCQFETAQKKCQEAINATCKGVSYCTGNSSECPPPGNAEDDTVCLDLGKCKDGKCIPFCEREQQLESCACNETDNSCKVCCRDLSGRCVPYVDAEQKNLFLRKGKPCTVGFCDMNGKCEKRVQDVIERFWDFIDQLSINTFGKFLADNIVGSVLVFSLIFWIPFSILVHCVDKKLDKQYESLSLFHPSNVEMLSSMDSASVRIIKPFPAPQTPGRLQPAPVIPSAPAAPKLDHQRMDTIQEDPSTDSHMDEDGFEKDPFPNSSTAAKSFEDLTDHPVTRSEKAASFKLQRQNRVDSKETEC

Row | SMILES | inhibition
1 | COc1ccc(NS(=O)(=O)c2ccc(C)c(C(=O)NNC(=O)c3csc(N4CCOCC4)n3)c2)cc1 | 1.55% (inactive)
2 | O=C(COC(=O)CCCSc1nc2ccccc2[nH]1)Nc1ccc(Oc2ccccc2)cc1 | 3.79% (inactive)
3 | Cc1cccc(CCNS(=O)(=O)c2ccc(S(=O)(=O)NC3CCCC3)cc2)c1 | -0.14% (inactive)
4 | O=C(CSCc1ccc(Br)cc1)Nc1ccc(S(=O)(=O)N2CCCCCC2)cc1 | 3.71% (inactive)
5 | O=Cc1cn(CCOc2ccc(F)cc2)c2ccccc12 | -0.11% (inactive)
6 | O=C(Nc1cccc(S(=O)(=O)Nc2ccc(Cl)cc2)c1)c1ccc2c(c1)OCCO2 | 2.96% (inactive)
7 | COc1cccc(NC(=O)CN2CCN(c3nc(-c4cccc(OC)c4)cs3)CC2)c1 | 2.32% (inactive)
8 | Cc1ccc(NC(=O)c2nc[nH]c2C(=O)N[C@@H](CCCCNC(=O)OC(C)(C)C)C(=O)OC(C)(C)C)cc1 | 3.32% (inactive)
9 | S=c1[nH]cc(-c2ccc(Cl)cc2)n1-c1ccccc1 | 0.72% (inactive)
10 | CCC1(C)Cc2c(sc3nnn(CC(=O)Nc4ccc(Cl)cc4)c(=O)c23)CO1 (stereo not drawn) | 1.24% (inactive)
11 | CC(C)(C)N1C(=O)[C@H]2[C@@H](c3ccc(Br)cc3)N3C(=O)N(c4cccc(Cl)c4)C(=O)[C@@]3(C)[C@H]2C1=O | 0.76% (inactive)
12 | Cc1ccc(S(=O)(=O)N(CC(=O)Nc2cccnc2)c2ccc(Br)cc2)cc1 | 0.35% (inactive)
13 | O=C(NCCc1ccc(Cl)cc1Cl)c1cc([N+](=O)[O-])c[nH]c1=O | 0.13% (inactive)
14 | O=S(=O)(c1cccc(S(=O)(=O)N2CCC(n3nnc4ccccc43)CC2)c1)N1CCCCC1 | 0.16% (inactive)
15 | C#CCN(C[C@H]1[C@H](OC(=O)NC2CCCC2)[C@H](OC(=O)NC2CCCC2)C[C@H]2C(=O)N(c3ccccc3)C(=O)[C@@H]12)S(=O)(=O)c1ccc(C)cc1 | 1.32% (inactive)
16 | COc1ccc([C@@H]2[C@@H]3C(=O)N(C(C)(C)C)C(=O)[C@@H]3[C@]3(Cc4ccccc4)C(=O)N(c4cccc(Br)c4)C(=O)N23)cc1 | 2.34% (inactive)
17 | O=C(CC(O)(C(F)(F)F)C(F)(F)F)Nc1ccc(Cl)c(Cl)c1 | 1.21% (inactive)
18 | O=S(=O)(c1ccccc1)N(Cc1cccc(F)c1)c1ccccc1 | 0.96% (inactive)
19 | C=C(C)COc1ccc(-c2n[nH]c(C)c2-c2ccccc2)c(O)c1 | 3.15% (inactive)
20 | COc1ccc(C(N)c2csc(NC(=O)Nc3cccc(C(F)(F)F)c3)n2)cc1 (stereo not drawn) | 1.65% (inactive)
21 | COC(=O)C1NN=C(C(=O)c2ccc(Br)cc2)C1c1cccc(Br)c1 (stereo not drawn) | 1.16% (inactive)
22 | CCC(C(=O)OCC(=O)Nc1ccccc1-c1ccccc1)c1ccccc1 (stereo not drawn) | 1.36% (inactive)
23 | COc1cccc(C2CC(c3ccccc3)=NN2S(=O)(=O)c2ccccc2)c1OC (stereo not drawn) | 1.14% (inactive)
24 | Cc1ccc(S(=O)(=O)N2CCN(C(=O)COC(=O)c3c(C)cc(C)cc3C)CC2)c(C)c1 | 1.25% (inactive)
25 | CC(N=Cc1nc(-c2ccccc2)oc1O)c1ccccc1 (stereo not drawn) | 1.57% (inactive)

Row | SMILES | inhibition
26 | Cc1cccc(C2c3[nH]c4ccccc4c3CCN2C(=O)c2cc(-c3cccn3C)n[nH]2)n1 (stereo not drawn) | 2.55% (inactive)
27 | COc1ccc([C@H]2CC(=O)C=C(c3ccc(OC(F)(F)F)cc3)C2)cc1OC | 0.8% (inactive)
28 | O=C(CC1SC(=Nc2ccccc2)N(Cc2ccccn2)C1=O)Nc1cccc(Cl)c1 (stereo not drawn) | 2.48% (inactive)
29 | COc1cc(/C=N/O)cc(Br)c1OS(=O)(=O)c1ccc(C)cc1 | 0.97% (inactive)
30 | CC(C)C(=O)Nc1cccc(NC(=S)NC(=O)C(c2ccccc2)c2ccccc2)c1 | 3.08% (inactive)
31 | CC(C)(C)OC(=O)N1CCC(NC(=O)c2[nH]cnc2C(=O)N[C@@H](Cc2ccccc2)C(=O)OCc2ccccc2)CC1 | 3.26% (inactive)
32 | CCOc1ccc(N2C(=O)CC(N(CCc3ccc(OC)c(OC)c3)C(=S)Nc3ccccc3)C2=O)cc1 (stereo not drawn) | 0.25% (inactive)
33 | CCCC(=O)n1nc(NCc2ccc(OC)cc2)nc1NCc1ccc(OC)cc1 | 2.02% (inactive)
34 | O=C(/C=C/c1ccc(F)cc1)NC(=S)NNC(=O)c1cccnc1 | 0.5% (inactive)
35 | COc1cccc(NC(=O)C2C(c3ccccc3)C2(Cl)Cl)c1 (stereo not drawn) | 1% (inactive)
36 | CC1(C)C=Cc2c(ccc3c2OC[C@@H](c2ccc(O)cc2O)C3)O1 | 2.8% (inactive)
37 | Cc1ccc(C)c(NC(=S)NNC(=O)c2csc(C)c2)c1 | 2.16% (inactive)
38 | COc1ccc(S(=O)(=O)N2CCN(C(C)C(=O)Nc3ccc(C(C)C)cc3)CC2)cc1 (stereo not drawn) | 1.3% (inactive)
39 | COc1ccc(C(=O)NNC(=S)NC(=O)c2ccccc2)cc1 | 0.42% (inactive)
40 | O=C1[C@H]2[C@@H](c3ccc(F)cc3)N3C(=O)N(c4ccc(C(F)(F)F)cc4)C(=O)[C@@]3(Cc3ccccc3)[C@H]2C(=O)N1C1CCCCC1 | 2.35% (inactive)
41 | COc1cccc(CC2(CO)CCCN(Cc3ccc(OC(F)F)cc3)C2)c1 (stereo not drawn) | 0.36% (inactive)
42 | CC(C)Oc1cc(F)ccc1-c1cc(C(=O)Nc2cccc(Cl)c2)[nH]n1 | 2.81% (inactive)
43 | CCOc1cc(NC(=O)c2ccccc2C(=O)O)c(OCC)cc1NC(=O)c1ccccc1F | 2.06% (inactive)
44 | Cc1csc(NC(=S)Nc2cccc(Cl)c2)n1 | 2.94% (inactive)
45 | O=C(NC(Cc1c[nH]c2ccccc12)C(=O)N/N=C/c1ccc(Br)cc1)c1cccs1 (stereo not drawn) | 3.25% (inactive)
46 | Cc1cc(C)cc(NS(=O)(=O)c2ccc(Oc3ncc(C(F)(F)F)cc3Cl)cc2)c1 | 5.19% (inactive)
47 | Cc1ccc(N(NC(=O)C(C)(C)O)C(=O)c2ccccc2)cc1C | -0.31% (inactive)
48 | O=C1[C@H]2[C@@H](c3ccc(C(F)(F)F)cc3)N[C@]3(CCCN(Cc4ccc(Br)cc4)C3=O)[C@H]2C(=O)N1Cc1ccccc1 | 2.47% (inactive)
49 | Cc1[nH]c2ccccc2c1C(=O)COC(=O)c1c(-c2ccccc2)noc1C | 2.46% (inactive)
50 | CC1(Cc2cccc(C#N)c2)C(=O)Nc2ccc(-c3cccc(C(F)(F)F)c3)cc21 (stereo not drawn) | 2.64% (inactive)

Row | SMILES | inhibition
51 | Cc1ccc(OCc2nnc(SC/C=C/c3ccccc3)n2Cc2ccco2)cc1 | 2.07% (inactive)
52 | Cc1ccccc1-n1c(SCC(=O)Nc2cccc3ccccc23)nc(O)cc1=O | 0.79% (inactive)
53 | O=C(CNC(=O)c1ccc(Cl)cc1Cl)NCC(=O)Nc1ccccc1N1CCOCC1 | -0.05% (inactive)
54 | Cc1cnc(C(=O)OCc2c(C)cc(C(C)(C)C)cc2C)cn1 | 0.19% (inactive)
55 | Cc1cc(C)cc(NC(=O)CSCc2cnn(-c3ccccc3)c2-n2cccc2)c1 | 1.7% (inactive)
56 | c1ccc2c(CCN3CCNC[C@H]3Cc3cccc4ccccc34)cccc2c1 | 2.24% (inactive)
57 | Cc1cc(O)ccc1-c1cc(C(=O)NCc2cc(C(F)(F)F)cc(C(F)(F)F)c2)[nH]n1 | 1.86% (inactive)
58 | Cc1cc(C)cc(NC(=S)NCCc2c[nH]c3ccccc23)c1 | 0.79% (inactive)
59 | COc1ccc(C2CC(c3ccccc3)=NN2C(=O)COC(=O)COc2ccccc2)cc1 (stereo not drawn) | 3.56% (inactive)
60 | C=CC[C@H](CC(=O)N(CCO)Cc1ccccc1)C(=O)N[C@@H](COC(=O)[C@@H](CC=C)Cc1ccc(F)cc1)Cc1ccccc1 | 3.06% (inactive)
61 | CCC(C)(C)c1ccc(Oc2ccc(NC(=O)COC(=O)C3=COCCO3)cc2)cc1 | 3.28% (inactive)
62 | COc1ccc(Cl)cc1NC(=O)CN(C)C(=O)CCCc1c[nH]c2ccccc12 | 0.4% (inactive)
63 | COc1ccccc1CC1(C)C(=O)Nc2ccc(OC(F)(F)F)cc21 (stereo not drawn) | 0.53% (inactive)
64 | CC(C)(C)OC(=O)CNC(=O)c1[nH]cnc1C(=O)N[C@@H](Cc1ccccc1)C(=O)OCc1ccccc1 | 2.08% (inactive)
65 | C=CCC[C@@H](Cc1ccc(F)cc1)C(=O)OC[C@H](Cc1c[nH]c2ccccc12)NC(=O)[C@@H](CC=C)CC(=O)N(CCO)Cc1ccccc1 | 3.11% (inactive)
66 | Cc1cc(Nc2ccccc2)n(C(=O)c2ccc(N)cc2)n1 | 0.56% (inactive)
67 | O=C(NCc1ccccc1)c1onc(CSc2nc3ccccc3[nH]2)c1C(=O)NCc1ccccc1 | 1.52% (inactive)
68 | COc1ccc(C(=O)NN2C(=O)C3C(c4ccccc4)C=CC(c4ccccc4)C3C2=O)cc1 (stereo not drawn) | 2.28% (inactive)
69 | N#Cc1nc(Cc2cccc3ccccc23)oc1NCc1ccc2c(c1)OCO2 | 2.25% (inactive)
70 | CC(C)Oc1ccc(CC(=O)NNC(=S)Nc2ccc(Br)cc2)cc1 | 0.68% (inactive)
71 | Cn1nc(C(F)(F)F)c(C(=O)Nc2cccc(C(F)(F)F)c2)c1SCc1ccc(Cl)cc1 | 2.65% (inactive)
72 | O=C(Oc1cccc(N2C(=O)C3C4c5ccccc5C(c5ccccc54)C3C2=O)c1)c1ccco1 (stereo not drawn) | 1.5% (inactive)
73 | COc1cc(/C=N/n2c(C)n[nH]c2=S)ccc1OCc1ccccc1 | -0.91% (inactive)

Source: PubChem BioAssay AID743214 (The Scripps Research Institute Molecular Screening Center, 2013)
